What was measured:
[1] = target: Receptor-type tyrosine-protein kinase FLT3 (Homo sapiens) (UniProt P36888); experiment: Inhibition of recombinant His-tagged human FLT3 expressed in baculovirus expression system at 1 uM measured by select screen assay relative to control
In short: (§1)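 Single-concentration profiling at 1.0 µM in a 28-kinase SelectScreen panel; percent inhibition reported.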

[2] = Volume of distribution at steady state in Sprague dawley rat at 1 mg/kg, iv; format: ADME, organism-based; details: in vivo, read-out: Vdss
In short: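 Single intravenous dose of 1 mg/kg to SD rats (n = 3 per group). Blood collected into heparinised tubes at specified times, centrifuged at 4 °C, and quantified by LC-MS/MS. Steady-state volume of distribution obtained by noncompartmental analysis.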

KM12 [3] = experiment: Induction of apoptosis in human KM12 cells assessed as early apoptotic cells at 250 nM measured after 48 hrs by AnnexinV-FITC/PI staining based flowcytometry assay relative to control; format: functional
In short: (§2)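 They were detached with trypsin, washed twice in PBS, and 10^5 cells were suspended in Annexin V binding buffer. Cells were stained with FITC-Annexin V and PI for 10 min at room temperature in the dark, diluted with PBS and analysed by flow cytometry.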

[4] = Stability in human plasma assessed as half life incubated for 0 mins by LC-MS/MS analysis; format: ADME, cell-free
In short: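 Pooled frozen human plasma thawed at 37 °C, centrifuged to remove clots, pH adjusted to 7.4 if required. Spiked to 2 µM final (from 100 µM dosing solution), in duplicate, incubated at 37 °C in a water bath. Sampled at 0, 10, 30, 60 and 120 min, quenched with acetonitrile stop solution containing internal standards, centrifuged, and supernatant analysed by LC-MS/MS for percent remaining.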

[5] = AUC (last) in Sprague dawley rat at 3 mg/kg, po; format: ADME, organism-based; design: time 0 - last, route oral, dose 3 mg/kg; details: in vivo
In short: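 Blood was collected into heparin tubes at specified time points and centrifuged at once (4 °C, 4000 rpm, 20 min). Plasma levels were quantified by LC-MS/MS. Parameters came from noncompartmental analysis.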

[6] = Stability in human liver microsomes assessed as half life at 100 uM measured after 60 mins by LC-MS/MS analysis; format: ADME, Microsome; details: 1 h
In short: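 Human liver microsomes diluted to 0.59 mg/mL working solution in 100 mM potassium phosphate, prewarmed 10 min at 37 °C; compound added from a 100 µM working solution. NADPH (in 10 mM MgCl2) added to one plate, buffer instead in no-cofactor control. Incubated at 37 °C, quenched at 5, 15, 30, 45, 60 min, centrifuged, analysed by LC-MS/MS.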

[7] = target: Serine/threonine-protein kinase mTOR (Homo sapiens) (UniProt P42345); experiment: Inhibition of recombinant GST-tagged human mTOR (1360 to 2549 residues) expressed in baculovirus expression system at 1 uM measured by select screen assay relative to control; in short: as §1
[8] = target: AMP-activated protein kinase, AMPK (Homo sapiens) (UniProt P54646+O43741+P54619+Q9UGJ0+Q9Y478+Q13131+Q9UGI9); experiment: Inhibition of recombinant GST-tagged His-tagged full length human AMPK expressed in baculovirus expression system at 1 uM measured by select screen assay; in short: as §1
KM12 [9] = experiment: Induction of apoptosis in human KM12 cells assessed as viable cells at 1000 nM measured after 48 hrs by AnnexinV-FITC/PI staining based flowcytometry assay relative to control; format: functional; details: read-out: Activity
In short: (§3)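 10^5 cells in Annexin V binding buffer stained with FITC-Annexin V and PI for 10 min at room temperature in the dark, diluted with PBS and analysed by flow cytometry (FITC 494/518 nm, PI 535/617 nm).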

[10] = target: Proto-oncogene tyrosine-protein kinase ROS (Homo sapiens) (UniProt P08922); experiment: Inhibition of recombinant GST-tagged human ROS1 expressed in baculovirus expression system at 1 uM measured by select screen assay relative to control; in short: as §1
Proto-oncogene tyrosine-protein kinase ROS (Homo sapiens), sequence (P08922 whole entry, the tested form may be a part): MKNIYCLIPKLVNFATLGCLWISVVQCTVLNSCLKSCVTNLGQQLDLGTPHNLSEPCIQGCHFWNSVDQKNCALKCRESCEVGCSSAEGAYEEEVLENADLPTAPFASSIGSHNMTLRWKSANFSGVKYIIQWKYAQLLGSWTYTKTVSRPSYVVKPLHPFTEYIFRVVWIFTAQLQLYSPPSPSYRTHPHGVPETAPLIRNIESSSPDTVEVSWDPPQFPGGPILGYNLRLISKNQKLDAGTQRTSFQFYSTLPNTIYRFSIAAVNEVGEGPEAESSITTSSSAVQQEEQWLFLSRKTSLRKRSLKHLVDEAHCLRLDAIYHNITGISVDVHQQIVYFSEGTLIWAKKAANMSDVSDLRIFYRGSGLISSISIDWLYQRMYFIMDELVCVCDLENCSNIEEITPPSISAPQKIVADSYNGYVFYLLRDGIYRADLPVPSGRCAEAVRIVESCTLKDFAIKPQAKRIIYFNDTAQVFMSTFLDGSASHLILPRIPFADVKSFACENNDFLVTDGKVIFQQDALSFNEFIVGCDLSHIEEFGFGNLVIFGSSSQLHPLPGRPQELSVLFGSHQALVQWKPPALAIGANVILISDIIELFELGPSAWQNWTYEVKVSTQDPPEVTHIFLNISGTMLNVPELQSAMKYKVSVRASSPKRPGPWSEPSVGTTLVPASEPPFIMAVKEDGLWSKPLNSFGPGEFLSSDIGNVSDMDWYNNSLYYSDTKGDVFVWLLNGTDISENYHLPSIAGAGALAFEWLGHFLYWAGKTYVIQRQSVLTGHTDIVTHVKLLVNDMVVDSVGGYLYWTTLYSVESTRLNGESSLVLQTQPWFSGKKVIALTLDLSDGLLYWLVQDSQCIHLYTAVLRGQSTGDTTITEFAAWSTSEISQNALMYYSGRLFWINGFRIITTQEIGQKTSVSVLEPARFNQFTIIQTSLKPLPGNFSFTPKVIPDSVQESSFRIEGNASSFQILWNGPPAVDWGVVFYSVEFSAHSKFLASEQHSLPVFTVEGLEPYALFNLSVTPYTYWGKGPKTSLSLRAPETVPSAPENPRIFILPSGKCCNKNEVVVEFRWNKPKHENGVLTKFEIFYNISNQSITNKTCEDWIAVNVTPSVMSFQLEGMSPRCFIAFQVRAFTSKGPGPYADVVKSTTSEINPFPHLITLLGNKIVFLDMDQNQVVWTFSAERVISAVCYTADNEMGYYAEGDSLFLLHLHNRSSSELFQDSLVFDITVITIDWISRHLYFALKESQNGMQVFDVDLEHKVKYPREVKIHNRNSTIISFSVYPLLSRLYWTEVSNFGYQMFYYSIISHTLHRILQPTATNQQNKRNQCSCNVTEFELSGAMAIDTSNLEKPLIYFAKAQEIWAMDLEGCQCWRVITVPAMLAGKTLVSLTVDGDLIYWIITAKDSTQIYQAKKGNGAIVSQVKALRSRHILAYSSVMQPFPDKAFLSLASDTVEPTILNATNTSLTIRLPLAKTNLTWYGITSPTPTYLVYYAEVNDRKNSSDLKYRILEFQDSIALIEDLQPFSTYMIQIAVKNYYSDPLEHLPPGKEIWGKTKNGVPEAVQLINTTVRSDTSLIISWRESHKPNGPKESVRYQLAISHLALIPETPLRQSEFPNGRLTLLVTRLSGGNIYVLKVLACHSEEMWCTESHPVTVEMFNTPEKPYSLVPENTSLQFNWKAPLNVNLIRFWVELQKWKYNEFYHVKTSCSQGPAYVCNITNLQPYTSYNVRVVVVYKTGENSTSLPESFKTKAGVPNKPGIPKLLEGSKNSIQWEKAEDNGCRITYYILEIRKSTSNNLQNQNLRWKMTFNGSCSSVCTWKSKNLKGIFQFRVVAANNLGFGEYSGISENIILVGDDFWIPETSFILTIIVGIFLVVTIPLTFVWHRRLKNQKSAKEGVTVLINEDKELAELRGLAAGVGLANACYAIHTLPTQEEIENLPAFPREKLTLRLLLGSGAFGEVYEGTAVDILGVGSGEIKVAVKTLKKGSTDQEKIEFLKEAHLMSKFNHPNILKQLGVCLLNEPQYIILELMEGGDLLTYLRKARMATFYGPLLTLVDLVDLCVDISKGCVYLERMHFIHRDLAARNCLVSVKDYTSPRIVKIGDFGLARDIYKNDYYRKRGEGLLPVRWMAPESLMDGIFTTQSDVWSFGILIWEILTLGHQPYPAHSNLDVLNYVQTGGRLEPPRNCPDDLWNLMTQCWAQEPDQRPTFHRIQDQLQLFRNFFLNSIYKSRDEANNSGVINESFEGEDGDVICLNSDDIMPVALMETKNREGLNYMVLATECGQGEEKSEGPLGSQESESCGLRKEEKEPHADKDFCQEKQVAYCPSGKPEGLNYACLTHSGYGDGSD

[11] = target: T1, NT-3 growth factor receptor (Homo sapiens, UniProt Q16288); experiment: Inhibition of N-terminal GST-tagged human TRKC (456 to 825 residues) expressed in Sf21 using TK as substrate in presence of ATP measured after 40 mins by HTRF assay
[12] = Oral bioavailability in Sprague dawley rat at 3 mg/kg; format: ADME, organism-based; details: in vivo
In short: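 Male-unspecified SD rats, n = 3 per group, single i.v. dose 1 mg/kg or oral 3 mg/kg. Blood drawn into heparin tubes at set times, centrifuged at 4 °C, plasma quantified by LC-MS/MS; noncompartmental parameters fitted.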

[13] = target: Focal adhesion kinase 1 (Homo sapiens) (UniProt Q05397); experiment: Inhibition of recombinant GST-tagged full length human FAK expressed in baculovirus expression system at 1 uM measured by select screen assay; in short: as §1
Focal adhesion kinase 1 (Homo sapiens), sequence (Q05397 2-1052 limits assumed): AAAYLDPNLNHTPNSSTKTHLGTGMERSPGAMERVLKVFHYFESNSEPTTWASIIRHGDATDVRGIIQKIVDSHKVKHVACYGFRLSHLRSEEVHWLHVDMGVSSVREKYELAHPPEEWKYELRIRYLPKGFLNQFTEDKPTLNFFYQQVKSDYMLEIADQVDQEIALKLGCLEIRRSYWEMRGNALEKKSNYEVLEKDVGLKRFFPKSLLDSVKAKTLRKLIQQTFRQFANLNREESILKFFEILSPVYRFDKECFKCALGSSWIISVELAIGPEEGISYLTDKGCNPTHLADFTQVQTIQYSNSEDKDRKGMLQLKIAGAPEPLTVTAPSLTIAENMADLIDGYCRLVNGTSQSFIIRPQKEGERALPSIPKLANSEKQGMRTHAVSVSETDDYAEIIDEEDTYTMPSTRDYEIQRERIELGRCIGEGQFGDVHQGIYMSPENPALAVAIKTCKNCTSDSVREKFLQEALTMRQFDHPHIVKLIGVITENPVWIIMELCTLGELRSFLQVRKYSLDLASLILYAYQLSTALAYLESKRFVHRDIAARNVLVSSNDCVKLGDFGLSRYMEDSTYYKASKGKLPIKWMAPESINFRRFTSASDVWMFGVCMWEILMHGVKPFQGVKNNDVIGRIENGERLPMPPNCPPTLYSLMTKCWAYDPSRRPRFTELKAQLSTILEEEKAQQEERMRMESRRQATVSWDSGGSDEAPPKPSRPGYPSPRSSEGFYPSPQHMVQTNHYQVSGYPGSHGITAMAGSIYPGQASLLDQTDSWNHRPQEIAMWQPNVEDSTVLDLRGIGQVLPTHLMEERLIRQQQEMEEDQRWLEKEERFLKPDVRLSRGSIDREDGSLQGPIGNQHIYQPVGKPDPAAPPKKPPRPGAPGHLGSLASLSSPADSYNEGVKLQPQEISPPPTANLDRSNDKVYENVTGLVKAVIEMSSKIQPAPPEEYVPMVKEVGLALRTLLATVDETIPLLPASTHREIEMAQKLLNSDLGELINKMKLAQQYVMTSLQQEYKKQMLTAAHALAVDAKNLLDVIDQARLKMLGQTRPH

KM12 [14] = experiment: Induction of apoptosis in human KM12 cells assessed as necrotic cells at 1000 nM measured after 48 hrs by AnnexinV-FITC/PI staining based flowcytometry assay relative to control; format: functional; in short: as §2
KM12 [15] = experiment: Cell cycle arrest in human KM12 cells assessed as accumulation of cells at G1 phase at 1000 nM measured after 48 hrs by AnnexinV-FITC/PI staining based flowcytometry method relative to control; format: functional
KM12 [16] = experiment: Cell cycle arrest in human KM12 cells assessed as accumulation of cells at less G1 phase at 500 nM measured after 48 hrs by AnnexinV-FITC/PI staining based flowcytometry method relative to control; format: functional
KM12 [17] = experiment: Cell cycle arrest in human KM12 cells assessed as accumulation of cells at G2 phase at 62.5 nM measured after 48 hrs by AnnexinV-FITC/PI staining based flowcytometry method relative to control; format: functional
KM12 [18] = experiment: Induction of apoptosis in human KM12 cells assessed as necrotic cells at 125 nM measured after 48 hrs by AnnexinV-FITC/PI staining based flowcytometry assay relative to control; format: functional; in short: as §2
[19] = target: High affinity nerve growth factor receptor (Homo sapiens, UniProt P04629); experiment: Inhibition of recombinant His-tagged human TRKA expressed in baculovirus expression system at 1 uM measured by select screen assay relative to control; in short: as §1
High affinity nerve growth factor receptor, sequence (P04629 33-796 limits assumed): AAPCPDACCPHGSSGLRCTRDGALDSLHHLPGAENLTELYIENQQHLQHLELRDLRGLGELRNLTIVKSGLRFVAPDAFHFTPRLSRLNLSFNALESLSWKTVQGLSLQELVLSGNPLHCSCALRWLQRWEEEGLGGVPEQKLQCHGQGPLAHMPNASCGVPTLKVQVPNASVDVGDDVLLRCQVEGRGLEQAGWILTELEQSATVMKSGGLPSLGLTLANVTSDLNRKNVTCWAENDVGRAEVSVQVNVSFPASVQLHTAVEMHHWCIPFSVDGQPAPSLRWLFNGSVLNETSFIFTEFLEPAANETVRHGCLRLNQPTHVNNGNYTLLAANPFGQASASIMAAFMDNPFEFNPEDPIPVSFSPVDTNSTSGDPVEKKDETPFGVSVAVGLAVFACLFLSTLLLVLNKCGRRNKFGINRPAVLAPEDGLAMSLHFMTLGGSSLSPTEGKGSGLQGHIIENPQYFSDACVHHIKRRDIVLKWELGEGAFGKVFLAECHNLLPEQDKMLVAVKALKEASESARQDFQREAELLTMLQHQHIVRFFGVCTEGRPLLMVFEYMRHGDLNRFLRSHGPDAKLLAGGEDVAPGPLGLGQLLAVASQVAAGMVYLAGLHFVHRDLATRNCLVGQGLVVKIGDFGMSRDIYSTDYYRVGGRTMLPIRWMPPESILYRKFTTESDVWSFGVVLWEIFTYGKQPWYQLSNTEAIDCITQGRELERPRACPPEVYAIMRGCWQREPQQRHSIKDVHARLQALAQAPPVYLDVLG

KM12 [20] = experiment: Induction of apoptosis in human KM12 cells assessed as early apoptotic cells at 62.5 nM measured after 48 hrs by AnnexinV-FITC/PI staining based flowcytometry assay relative to control; format: functional; in short: as §2
KM12 [21] = experiment: Cell cycle arrest in human KM12 cells assessed as accumulation of cells at S phase at 1000 nM measured after 48 hrs by AnnexinV-FITC/PI staining based flowcytometry method relative to control; format: functional
[22] = target: Fibroblast growth factor receptor 1 (Homo sapiens) (UniProt P11362); experiment: Inhibition of recombinant His-tagged human FGFR1 expressed in baculovirus expression system at 1 uM measured by select screen assay relative to control; in short: as §1
Fibroblast growth factor receptor 1 (Homo sapiens), sequence (P11362 22-822 limits assumed): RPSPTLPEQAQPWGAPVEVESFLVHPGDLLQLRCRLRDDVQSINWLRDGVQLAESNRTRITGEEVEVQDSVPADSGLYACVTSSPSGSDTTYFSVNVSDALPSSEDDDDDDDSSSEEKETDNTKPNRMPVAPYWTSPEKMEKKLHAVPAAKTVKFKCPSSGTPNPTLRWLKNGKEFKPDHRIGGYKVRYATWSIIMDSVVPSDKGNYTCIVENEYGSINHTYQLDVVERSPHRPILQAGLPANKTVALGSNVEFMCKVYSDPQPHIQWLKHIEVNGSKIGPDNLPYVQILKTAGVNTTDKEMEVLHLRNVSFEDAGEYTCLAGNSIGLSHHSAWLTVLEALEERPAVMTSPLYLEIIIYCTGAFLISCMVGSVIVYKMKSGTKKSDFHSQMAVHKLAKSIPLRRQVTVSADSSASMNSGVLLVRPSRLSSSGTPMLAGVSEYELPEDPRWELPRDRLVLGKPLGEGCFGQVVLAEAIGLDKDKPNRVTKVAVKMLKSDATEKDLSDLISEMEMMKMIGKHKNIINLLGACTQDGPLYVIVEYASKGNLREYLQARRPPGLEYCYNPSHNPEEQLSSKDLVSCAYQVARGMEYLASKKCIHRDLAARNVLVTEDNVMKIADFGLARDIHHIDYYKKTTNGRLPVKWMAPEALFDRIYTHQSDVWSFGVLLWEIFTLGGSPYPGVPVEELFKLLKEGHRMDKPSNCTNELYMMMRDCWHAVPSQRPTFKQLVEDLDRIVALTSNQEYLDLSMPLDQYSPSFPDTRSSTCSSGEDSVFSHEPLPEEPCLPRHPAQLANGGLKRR

KM12 [23] = experiment: Cell cycle arrest in human KM12 cells assessed as accumulation of cells at G1 phase at 125 nM measured after 48 hrs by AnnexinV-FITC/PI staining based flowcytometry method relative to control; format: functional
[24] = target: T1, NT-3 growth factor receptor; experiment: Inhibition of recombinant His-tagged human TRKC expressed in baculovirus expression system at 1 uM measured by select screen assay relative to control; in short: as §1
KM12 [25] = experiment: Induction of apoptosis in human KM12 cells assessed as viable cells at 62.5 nM measured after 48 hrs by AnnexinV-FITC/PI staining based flowcytometry assay relative to control; format: functional; details: read-out: Activity; in short: as §3

For `CN1CCN(c2ccc(C(=O)Nc3n[nH]c4c3CN(Cc3cc(F)cc(F)c3)C4(C)C)cc2)CC1`, which inhibition [1] is on record?
The inhibition was 31%.

And the Vd [2]?
Its Vd is 0.892 L/kg.

And the Activity (KM12 [3])?
The Activity was 32.95%.

What about the half-life [4] of the same molecule?
The half-life was greater than 4.82 h.

And the AUC(0-t) [5]?
Its AUC(0-t) is 2700 ng·h/mL.

What about the t1/2 [6] of the same molecule?
Its t1/2 is 0.493 h.

What about the inhibition [7] of the same molecule?
Its inhibition is 1%.

What about the inhibition [8] of the same molecule?
The inhibition was 53%.

What about the viability at 1 µM (KM12 [9]) of the same molecule?
The viability at 1 µM was 23.7%.

And the inhibition [10]?
Its inhibition is 10%.

And the IC50 [11]?
Its IC50 is 0.011 µM.

What about the bioavailability [12] of the same molecule?
The bioavailability was 44.3%.

What about the inhibition [13] of the same molecule?
Its inhibition is 51%.

And the Activity (KM12 [14])?
The Activity was 0.04%.

And the Activity (KM12 [15])?
Its Activity is 72.8%.

What about the Activity (KM12 [16]) of the same molecule?
The Activity was 7.65%.

What about the Activity (KM12 [17]) of the same molecule?
Its Activity is 15.8%.

And the Activity (KM12 [18])?
Its Activity is 0.07%.

What about the inhibition [19] of the same molecule?
The inhibition was 102%.

And the Activity (KM12 [20])?
Its Activity is 19.55%.

What about the Activity (KM12 [21]) of the same molecule?
The Activity was 7.22%.

And the inhibition [22]?
Its inhibition is 60%.

And the Activity (KM12 [23])?
Its Activity is 56.6%.

And the inhibition [24]?
Its inhibition is 99%.

What about the viability at 0.0625 µM (KM12 [25]) of the same molecule?
Its viability at 0.0625 µM is 70.5%.
